In ChEMBL document CHEMBL1782023, “Spirocyclic lignans from Guaiacum (Zygophyllaceae) induce apoptosis in human breast cancer cell lines” (J Nat Prod, 2011):
Active and inactive are the calls of the source. The rule behind the calls is not given here.

Tests used:
MDA-MB-231 [1] = assay: Cell cycle arrest in human MDA-MB-231 cells assessed as increase of cells in sub-G0 phase after 24 hrs using annexin V/propidium iodide staining by flow cytometry; type: functional, cell-based
Outline: (§1)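 Cells cultured in RPMI 1640 with 10% heat-inactivated FCS, 37 °C, 5% CO2. After 24 h of growth, cells were treated with test samples dissolved in DMSO for a further 24 h. Cell cycle distribution was measured by FACS with annexin V/propidium iodide double staining. For DNA content, singlet events were gated and 10 000-20 000 events were acquired. Read-out: percentage of cells in S phase and in sub-G0 phase.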

MDA-MB-231 [2] = assay: Cell cycle arrest in human MDA-MB-231 cells assessed as decrease in cells in S phase after 24 hrs using annexin V/propidium iodide staining by flow cytometry; type: functional, cell-based; outline: as §1
MDA-MB-231 [3] = assay: Cytotoxicity against human MDA-MB-231 cells after 48 hrs by Alamar blue assay; type: functional, cell-based; conditions: MDA-MB-231, 48 h
Outline: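 Cells were seeded at 5000 per well and grown for 24 h. Samples were then added from DMSO solution, with 0.1% DMSO as vehicle control. After 48 h incubation, viability was read from Alamar blue colour spectrophotometrically at 540 nm.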

MDA-MB-231 [4] = assay: Cell cycle arrest in human MDA-MB-231 cells assessed as decrease in cells in S phase at 30 ug/ml after 24 hrs using annexin V/propidium iodide staining by flow cytometry (reference value: 13%); type: functional; set-up: scale not given: the % may be the effect or the level left; outline: as §1
MDA-MB-231 [5] = assay: Induction of apoptosis in human MDA-MB-231 cells assessed as condensation of nucleus after 24 hrs using Hoechst 33342/propidium iodide staining […]; type: functional, cell-based
MDA-MB-231 [6] = assay: Induction of apoptosis in human MDA-MB-231 cells assessed as condensation of cytoplasm after 24 hrs using Hoechst 33342/propidium iodide staining by FACS analysis; type: functional, cell-based
MDA-MB-231 [7] = assay: Induction of apoptosis in human MDA-MB-231 cells assessed as chromatin condensation after 24 hrs using Hoechst 33342/propidium iodide staining […]; type: functional, cell-based
MDA-MB-231 [8] = assay: Induction of apoptosis in human MDA-MB-231 cells assessed as chromatin segregation after 24 hrs using Hoechst 33342/propidium iodide staining […]; type: functional, cell-based
MDA-MB-231 [9] = assay: Induction of apoptosis in human MDA-MB-231 cells assessed as loss of membrane […] at 1.2 to 30 ug/ml using Hoechst 33342/propidium iodide staining by FACS analysis; type: functional, cell-based; conditions: TDE = time-dependent effect
MDA-MB-231 [10] = assay: Induction of apoptosis in human MDA-MB-231 cells assessed as condensation of nucleus at 1.2 to 30 ug/ml using Hoechst 33342/propidium iodide staining […]; type: functional, cell-based; conditions: TDE = time-dependent effect
MDA-MB-231 [11] = assay: Induction of apoptosis in human MDA-MB-231 cells assessed as condensation of cytoplasm at 1.2 to 30 ug/ml […]; type: functional, cell-based; conditions: TDE = time-dependent effect
MDA-MB-231 [12] = assay: Induction of apoptosis in human MDA-MB-231 cells assessed as chromatin condensation at 1.2 to 30 ug/ml using Hoechst 33342/propidium iodide staining […]; type: functional, cell-based; conditions: TDE = time-dependent effect
MDA-MB-231 [13] = assay: Induction of apoptosis in human MDA-MB-231 cells assessed as chromatin segregation at 1.2 to 30 ug/ml using Hoechst 33342/propidium iodide staining […]; type: functional, cell-based; conditions: TDE = time-dependent effect
MDA-MB-231 [14] = assay: Induction of apoptosis in human MDA-MB-231 cells assessed as loss of membrane […] after 24 hrs using Hoechst 33342/propidium iodide staining by FACS analysis; type: functional, cell-based

In the case of `CC[C@@]1(O)C(=O)OCc2c1cc1n(c2=O)Cc2cc3ccccc3nc2-1`, the Activity (MDA-MB-231 [1]) is reported as “Active” and the Activity (MDA-MB-231 [2]) is reported as “Dose-dependent effect”.

`C=C1[C@H](c2ccc(O)c(OC)c2)O[C@H](c2ccc(O)c(OC)c2)[C@@]12CCC1=C(C2)[C@@H](c2ccc(O)c(OC)c2)O[C@H]1c1ccc(O)c(OC)c1` [RAMONANIN B] was tested, and the IC50 (MDA-MB-231 [3]) was 18 µM, the Activity (MDA-MB-231 [1]) was “Active” and the Activity (MDA-MB-231 [2]) was “Dose-dependent effect”. For the same compound, the Activity (MDA-MB-231 [4]) was <4%.

`C=C1[C@@H](c2ccc(O)c(OC)c2)O[C@@H](c2ccc(O)c(OC)c2)[C@@]12CCC1=C(C2)[C@H](c2ccc(O)c(OC)c2)O[C@@H]1c1ccc(O)c(OC)c1` [RAMONANIN C] showed an IC50 (MDA-MB-231 [3]) of 18 µM.

For `C=C1[C@@H](c2ccc(O)c(OC)c2)O[C@@H](c2ccc(O)c(OC)c2)[C@@]12CCC1=C(C2)[C@@H](c2ccc(O)c(OC)c2)O[C@H]1c1ccc(O)c(OC)c1` [RAMONANIN A], the Activity (MDA-MB-231 [5]) was “Dose-dependent effect”, the Activity (MDA-MB-231 [6]) was “Dose-dependent effect” and the Activity (MDA-MB-231 [7]) was “Dose-dependent effect”. For the same compound, the IC50 (MDA-MB-231 [3]) was 18 µM, the Activity (MDA-MB-231 [8]) was “Dose-dependent effect” and the Activity (MDA-MB-231 [1]) was “Active”. For the same compound, the Activity (MDA-MB-231 [2]) was “Dose-dependent effect”, the Activity (MDA-MB-231 [4]) was <4% and the Activity (MDA-MB-231 [9]) was “tde”. The Activity (MDA-MB-231 [10]) was “tde”, the Activity (MDA-MB-231 [11]) was “tde” and the Activity (MDA-MB-231 [12]) was “tde”. The Activity (MDA-MB-231 [13]) was “tde” and the Activity (MDA-MB-231 [14]) was “Dose-dependent effect”.

`C=C1[C@@H](c2ccc(O)c(OC)c2)O[C@@H](c2ccc(O)c(OC)c2)[C@@]12CCC1=C(C2)[C@@H](c2ccc(O)c(OC)c2)O[C@@H]1c1ccc(O)c(OC)c1` [RAMONANIN D] was tested, and the IC50 (MDA-MB-231 [3]) was 18 µM.
